Screens deposited in PubChem BioAssay by several laboratories.
ARFGAP1 inh: inhibits rat ARF GTPase activating protein 1; Q62848; Arfgap1-stimulated ARF1 GTP hydrolysis, GDP FP detection; inhibition, % at 16.5 µM; hit rate 0.26% among 360,000;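 active means inhibition above a per-plate limit, mean inhibition of low control wells plus 3 SD, cut at about 25% in these data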;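 further: 0% = DMSO wells with enzyme and 100% = wells lacking Arfgap1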
Target sequence (Q62848 1-136 limits assumed): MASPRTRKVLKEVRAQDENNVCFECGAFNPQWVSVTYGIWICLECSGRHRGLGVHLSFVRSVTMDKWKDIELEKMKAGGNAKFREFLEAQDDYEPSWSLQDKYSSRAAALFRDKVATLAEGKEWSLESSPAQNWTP
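Assay system: Rat Arfgap1 GAP domain (His6, aa 1-136), purified enzyme | Buffer or medium: HEPES 25 mM pH 7.5, NaCl 150 mM, MgCl2, DTT | Schedule: GTP hydrolysis reaction 2 h at 25 °C | Signal: FP of antibody-bound GDP Alexa 633 tracer, ex 620/em 688 nm | Measure: Percent inhibition of Arfgap1-stimulated GTP hydrolysis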
HGIII-sPLA2 inh: Inhibits HGIII-sPLA2 liposome hydrolysis, primary screen | hit rate 0.56% among 370,000 | inhibition, % at 12.2 µM | QFRET BODIPY PC-A2 liposome hydrolysis, fluorescence;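 active means inhibition above mean plus 3 SD of compounds lying within the high and low control bounds, cut at about 19% in these data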;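 further: 0% = median of test compound wells and 100% = no enzyme DMSO wells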
ASAP1 GAP inh: blocks human ASAP1-stimulated Arf1 GTP hydrolysis; Q9ULH1; GDP FP detection; inhibition, % at 16.5 µM; hit rate 0.19% among 360,000; AID 624377; in the data active means inhibition above about 25%;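 further: 0% = vehicle with enzyme and substrate and 100% = no enzyme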
MsrA act: bovine methionine sulfoxide reductase A activation; purified bovine MsrA, absorbance read-out; activation, % at 10.6 µM; hit rate 0.3% among 360,000; in the data active means activation above about 7.5%;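 further: 0% = vehicle and 100% = reference activator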
NR1D1 modulator: Rev-erb alpha (human) modulation; hit rate 0.79% among 370,000; activity, % at 10 µM; P20393; Rev-erbα–FITC-DNA binding, fluorescence polarization, 90 min;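 active means activity above about 14%, limit read from the data; passing the limit was not always enough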;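 further: 0% = DMSO wells with 35 nM protein and 100% = DMSO wells with 750 nM protein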
Target sequence (P20393 whole entry, looked up): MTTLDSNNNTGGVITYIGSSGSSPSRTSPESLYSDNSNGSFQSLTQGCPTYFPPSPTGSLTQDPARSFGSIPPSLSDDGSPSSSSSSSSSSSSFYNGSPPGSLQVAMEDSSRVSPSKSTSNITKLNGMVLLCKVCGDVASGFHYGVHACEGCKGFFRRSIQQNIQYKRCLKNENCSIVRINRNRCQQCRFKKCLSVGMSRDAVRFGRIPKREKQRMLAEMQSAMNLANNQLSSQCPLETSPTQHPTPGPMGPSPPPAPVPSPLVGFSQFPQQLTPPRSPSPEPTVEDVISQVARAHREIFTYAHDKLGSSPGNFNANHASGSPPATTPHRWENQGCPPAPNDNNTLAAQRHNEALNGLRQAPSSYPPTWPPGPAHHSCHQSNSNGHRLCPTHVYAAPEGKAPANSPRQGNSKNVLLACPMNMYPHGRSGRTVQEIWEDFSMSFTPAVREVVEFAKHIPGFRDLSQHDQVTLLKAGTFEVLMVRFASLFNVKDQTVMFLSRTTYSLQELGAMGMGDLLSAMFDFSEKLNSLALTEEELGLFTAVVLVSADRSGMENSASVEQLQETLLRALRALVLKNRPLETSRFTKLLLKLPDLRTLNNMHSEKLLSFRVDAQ
MsrA inh: inhibits bovine methionine sulfoxide reductase A | purified bovine MsrA, absorbance read-out | inhibition, % at 15.5 µM | hit rate 0.75% among 360,000 | AID 651718; in the data active means inhibition above about 4.5%;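 further: 0% = vehicle wells with enzyme and 100% = reference inhibitor wells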
sPLA2 confirm: human GIII-sPLA2 inhibition, confirmation; recombinant hGIII-sPLA2, BODIPY PC-A2 QFRET fluorescence; shares compounds with HGIII-sPLA2 inh; inhibition, % at 12.2 µM; AID 743280; hit rate 34% among 2,000;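 active means mean inhibition across triplicates above the hit cutoff set in the earlier primary screen, cut at about 19% in these data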;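 further: 0% = enzyme with DMSO and 100% = DMSO wells lacking enzyme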
535nm interf: counter-screen for HGIII-sPLA2 inhibitors: 535nm fluorescence interference; shares compounds with HGIII-sPLA2 inh; hit rate 8.5% among 2,000; inhibition, % at 12.2 µM; BODIPY FL product fluorescence interference, QFRET;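 active means average inhibition above the solvent-only control mean plus 3 SD, cut at about 6% in these data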;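 further: 0% = DMSO with substrate plus product and 100% = DMSO with substrate alone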
535nm interf DR: interferes with 535nm fluorescence in dose response counter-screen. shares compounds with HGIII-sPLA2 inh. 240 tested, under 10 active. AID 743455. BODIPY FL product fluorescence interference, cell-free. IC50, µM;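 active means IC50 at or below 10 µM; inactive means IC50 above 10 µM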
* hit, by the source's call; · = not tested or not shown. This is a sample that favours compounds with a hit; in the whole collection about 2.7% have one here.

SMILES	ARFGAP1 inh	HGIII-sPLA2 inh	ASAP1 GAP inh	MsrA act	NR1D1 modulator	MsrA inh	sPLA2 confirm	535nm interf	others
COc1cc(/C=C(\C#N)c2nc(-c3cc4ccccc4oc3=O)cs2)ccc1O	9.1	3.8	19.6	-6.4	-2.6	0.1	·	·
COc1ccc(NC(=S)NNC(=O)c2nnn(-c3ccccc3)c2C)cc1	4.1	34.9*	7.0	1.0	-4.3	0.3	42.4*	-1.1	535nm interf DR=>122
O=C(NCC1CCCO1)C(=O)NCC(c1ccco1)N1CCN(c2ccc(F)cc2)CC1 (stereo not drawn)	6.7	21.5*	0.4	-4.1	6.2	-0.4	3.0	-17.7
O=C(N/N=C/C(Cl)=C\c1ccccc1)c1ccco1	0.8	-6.5	-0.9	-4.8	2.2	3.9	·	·
COc1ccc(OC)c(NC(=O)Nc2nc(C(N)CCc3ccccc3)cs2)c1 (stereo not drawn)	12.6	22.7*	9.1	2.4	-10.1	-0.1	13.1	-14.1
COCCN1C(=O)Cc2c1nc(N)c1c(N)nc(N3CCN(c4ccc(F)cc4)CC3)c(C#N)c21	3.1	18.0	0.7	-6.1	-1.6	0.8	·	·
O=C(NC(=S)N1CCN(c2ccc(C(F)(F)F)cc2[N+](=O)[O-])CC1)c1cccs1	9.4	31.2*	0.2	-2.5	0.9	0.1	46.9*	9.5*
S=c1[nH]nc(COc2ccccc2)n1-c1ccc(Cl)cc1	9.7	21.9*	-0.3	2.1	-5.4	0.8	33.2*	-0.9	535nm interf DR=>122
O=C(CN(CCc1ccccc1)S(=O)(=O)c1ccc(F)cc1)N1CCOCC1	·	-4.6	·	·	-2.1	·	·	·
CC1CN(C(=O)N2c3ccccc3Sc3ccccc32)CC(C)O1 (stereo not drawn)	-1.9	-1.8	-20.6	-5.5	2.4	-0.3	·	·
COc1cc(NC(=O)NC2CCCCN(Cc3cccc(Cl)c3)C2=O)cc(OC)c1 (stereo not drawn)	·	2.7	·	·	3.0	·	·	·
CCCCCCCCN1C(=O)[C@H](CC(=O)N2CCN(C(=O)C3CC3)CC2)C[C@@]2(C(=O)OC)CC(C)(C)CC=C12	5.4	-5.8	0.3	·	3.4	2.2	·	·
Cc1ccc(-c2cn(-c3ccccc3F)c(=S)[nH]2)cc1	3.3	26.9*	9.5	-0.1	-4.3	0.7	23.6*	4.4
Cc1cccc(NC(=S)NCCCN2CCOCC2)c1	8.0	19.3*	-4.0	-2.0	3.4	1.1	3.1	0.1
CCCN1C(=O)/C(=C2/C=Cc3ccccc3N2CC)SC1=S	6.6	21.2*	-1.1	-3.8	8.9	0.0	50.7*	13.3*
c1ccc(COc2cccc(-c3cc4nc(NCCCn5ccnc5)ccn4n3)c2)cc1	11.4	-42.1	5.1	0.4	3.3	-0.2	·	·
Cc1nc(-c2ccccc2)[nH]c(=O)c1Oc1ccc(Cl)cc1Cl	-2.7	9.4	-12.2	-1.1	-7.5	0.5	·	·
O=C(c1cccc(Cl)c1)N1CCC(=O)N([C@H](COCc2cccc(Cl)c2)Cc2ccccc2)CC1	-1.4	-24.4	13.3	-0.3	-3.1	-0.7	·	·
NNc1nc2c(Cl)c(Cl)ccc2s1	8.2	23.6*	3.6	-3.3	3.8	1.4	19.2	13.4*
CC1(C(=O)NC(=S)NNC(=O)c2ccncc2)CCCCC1	-1.0	26.4*	-9.2	-2.1	6.9	3.1	20.1*	-11.2
COc1cccc(/C=N/NC(=O)C(=O)Nc2ccccc2OC(F)(F)C(F)F)c1	13.4	20.7*	-9.9	-2.9	7.0	-0.4	5.1	-3.7
CCOc1ccc(N(Cc2cc3ccc(C)cc3[nH]c2=O)S(=O)(=O)c2ccccc2)cc1	2.4	3.4	-3.5	-6.4	1.1	1.1	·	·
COCCCNc1nc2ccccc2nc1NS(=O)(=O)c1ccc(OC)cc1	-3.0	0.8	7.3	-0.5	-1.3	2.9	·	·
CCC(/C=C1\Sc2ccc(OC)cc2N1CC)=C\c1sc2ccc(OC)cc2[n+]1CCCS(=O)(=O)[O-]	23.8	7.2	14.4	-1.4	-1.3	0.7	·	·
Cc1ccc2c(c1)C(=O)C(=O)N2CCOc1ccccc1	-2.4	25.3*	2.3	-10.0	-4.8	0.8	12.9	-1.2
SMILES	ARFGAP1 inh	HGIII-sPLA2 inh	ASAP1 GAP inh	MsrA act	NR1D1 modulator	MsrA inh	sPLA2 confirm	535nm interf	others
CN(C)c1ccc(NC(=O)Cn2cc3c(n2)CCCC3)cc1	6.0	21.4*	-12.9	-0.2	0.3	0.2	16.7	-3.4
CCOc1ccc2c(c1)-c1c(ssc1=S)C(C)(C)N2C	-1.2	35.6*	-7.8	-0.3	5.1	2.4	45.7*	13.5*
CCCCOC(=O)CCN1C(=O)/C(=C2\SC(=S)N(CCC(=O)OCCCC)C2=O)SC1=S	-0.4	21.6*	12.0	-12.7	6.1	0.3	-6.5	-2.3
CCOC(=O)C1C(c2ccc(C)o2)NC(=O)NC1(O)C(F)(F)F (stereo not drawn)	4.6	19.6*	-8.7	2.0	6.8	0.5	0.4	-4.2
CCCNS(=O)(=O)c1ccc(CCC(=O)N2CCN(CC)CC2)cc1	9.6	20.9*	0.7	-7.4	-0.2	0.4	-2.3	-6.8
O=C(CCn1c(=S)[nH]c2ccccc2c1=O)NCCSCc1ccccc1	4.3	9.1	8.8	0.8	3.3	0.2	·	·
Cc1ccc(NC(=S)c2ccc(N(C)C)cc2)cc1	-6.1	24.9*	-2.8	-4.3	-3.3	0.9	15.6	1.5
COc1cc(OC)c(OC)cc1/C=C/c1cc(C(F)(F)F)[nH]c(=O)n1	16.6	-4.2	0.1	-3.1	-4.7	0.5	·	·
CCc1ccc(Nc2n[n+](-c3ccccc3)c(-c3ccc(N(CC)CC)cc3)s2)cc1	0.1	22.7*	-1.6	-2.6	4.8	0.3	-22.0	-50.5
CC(=O)OCC1OC(n2cc(F)c(=O)[nH]c2=O)C(OC(C)=O)C1OC(C)=O (stereo not drawn)	6.9	19.5*	-5.2	1.2	-4.7	-0.1	0.9	-6.7
O=[N+]([O-])c1ccc(O)c(/C=N/NC(=S)Nc2ccc(Cl)cc2Cl)c1	-10.7	39.7*	4.0	-3.7	5.0	1.0	30.6*	19.8*
CC1CN(Cc2ccccc2)c2ccccc2NC1=S (stereo not drawn)	-6.1	21.0*	-1.3	-3.1	-0.7	1.5	22.5*	0.2
O=C(N/N=C/c1ccncc1)c1cc([N+](=O)[O-])cc([N+](=O)[O-])c1O	2.7	19.9*	2.9	-1.5	-2.9	2.5	13.8	0.3
COc1ccc(S(=O)(=O)N2CCCC(C(=O)NCc3cccnc3)C2)cc1 (stereo not drawn)	-1.7	0.9	-2.8	-4.6	-4.9	-0.9	·	·
Cc1cc(NS(=O)(=O)c2ccc(NC(=O)c3ccc(Cl)nc3)cc2)nc(C)n1	2.9	13.7	0.4	-11.2	-5.9	0.6	·	·
CCCCn1c2nc3ccccc3nc2c2c(=O)n(CCC)cnc21	1.2	2.9	-7.0	-2.3	8.1	0.4	·	·
Cc1ccc(C)c(-n2cc[nH]c2=S)c1	-13.7	19.6*	-17.3	-1.3	-7.7	0.4	8.2	-4.5
Cc1cc(NS(=O)(=O)C2CCN(C(=O)Cc3ccc(Cl)c(Cl)c3)CC2)no1	·	-7.3	·	·	1.2	·	·	·
